Consider 15 molecules from ChEMBL document CHEMBL3045973, “Synthesis and insecticidal activity of novel 4beta-halogenated benzoylamino podophyllotoxins against Pieris rapae Linnaeus” (2002).

The source made the active and inactive calls. No cut-off for these calls is given here.

Experiment [1] deals with Pieris rapae. Description: Insecticidal activity against fifth-instar larvae of Pieris rapae fed on compound treated cabbage leaf assessed as mortality at 250 ppm dipped for 3 secs measured after 5 days (reference value: 0%). The experiment is classed as functional.
The subject of experiment [2] is Pieris rapae. The experiment can be described thus: Insecticidal activity against fifth-instar larvae of Pieris rapae fed on compound treated cabbage leaf assessed as immobilization at 250 ppm dipped for 3 secs measured after 48 hr relative to control. It counts as functional, organism-based.
Experiment [3] has as its system Pieris rapae. The experiment can be described thus: Insecticidal activity against fifth-instar larvae of Pieris rapae fed on compound treated cabbage leaf assessed as mortality at 250 ppm dipped for 3 secs measured after 15 days (reference value: 10 1.22%). It counts as functional.
Experiment [4] relates to Pieris rapae. Description: Insecticidal activity against fifth-instar larvae of Pieris rapae fed on compound treated cabbage leaf assessed as change in spontaneous movement at 250 ppm dipped for 3 secs measured after 24 hr relative to control. It counts as functional, organism-based.
For experiment [5], the system named is Pieris rapae. The experiment can be described thus: Insecticidal activity against fifth-instar larvae of Pieris rapae fed on compound treated cabbage leaf assessed as mortality at 250 ppm dipped for 3 secs measured after 10 days (reference value: 6.67 1.56%). The experiment is classed as functional.
Experiment [6] relates to Pieris rapae. The experiment can be described thus: Insecticidal activity against fifth-instar larvae of Pieris rapae fed on compound treated cabbage leaf assessed as paralysis at 250 ppm dipped for 3 secs measured after 48 hr relative to control. The experiment is classed as functional, organism-based.
The subject of experiment [7] is Pieris rapae. The experiment can be described thus: Insecticidal activity against fifth-instar larvae of Pieris rapae fed on compound treated cabbage leaf assessed as inhibition of reproduction in pupated adultoids at 250 ppm dipped for 3 secs relative to control. It counts as functional, organism-based.
Experiment [8] concerns Pieris rapae. The experiment can be described thus: Insecticidal activity against fifth-instar larvae of Pieris rapae fed on compound treated cabbage leaf assessed as delay in metamorophosis at 250 ppm dipped for 3 secs relative to control. It counts as functional, organism-based. The procedure, abridged: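 Fifth-instar P. rapae larvae dosed by the leaf-dipping method at 250 ppm. Development time from larva to adulthood was compared with a control group.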

Experiment [9] deals with Pieris rapae. The experiment can be described thus: Insecticidal activity against fifth-instar larvae of Pieris rapae fed on compound treated cabbage leaf assessed as loss of body fluid at 250 ppm dipped for 3 secs measured after 48 hr relative to control. It counts as functional, organism-based.

As for `COc1cc([C@@H]2c3cc4c(cc3[C@@H](NC(=O)c3cccc(I)c3)[C@H]3COC(=O)[C@H]23)OCO4)cc(OC)c1OC`, the results for the mortality in the experiment with Pieris rapae [1], in the experiment on Pieris rapae [3] and in the experiment with Pieris rapae [5] were 8.35%, 69.69% and 40.71%, respectively. The result in the experiment with Pieris rapae [2], in the experiment with Pieris rapae [4], with Pieris rapae [6], in the experiment on Pieris rapae [7], in the experiment with Pieris rapae [8] and in the experiment on Pieris rapae [9] was Active.
For `CCOP(=S)(OCC)Oc1ccc([N+](=O)[O-])cc1` [PARATHION], in the experiment with Pieris rapae [1], the mortality is 100%.
As to `COc1cc([C@@H]2c3cc4c(cc3[C@@H](NC(=O)c3ccc(Cl)cc3)[C@H]3COC(=O)[C@H]23)OCO4)cc(OC)c1OC`, the mortality in the experiment with Pieris rapae [1] is 36.84%; in the experiment on Pieris rapae [3], 94.95%; in the experiment on Pieris rapae [5], 72.08%. Moreover, the result in the experiment with Pieris rapae [2], in the experiment on Pieris rapae [4], in the experiment with Pieris rapae [6], with Pieris rapae [7], in the experiment with Pieris rapae [8] and with Pieris rapae [9] was Active.
For the molecule `COc1cc([C@@H]2c3cc4c(cc3[C@@H](N)[C@H]3COC(=O)[C@H]23)OCO4)cc(OC)c1OC` [4BETA-NH2-PODOPHYLLOTOXIN], the mortality in the experiment on Pieris rapae [1] is 21.69%; in the experiment with Pieris rapae [3], 49.48%; in the experiment on Pieris rapae [5] it was 36.43%. For the same molecule, the outcome with Pieris rapae [2], with Pieris rapae [4], with Pieris rapae [6], with Pieris rapae [7], in the experiment on Pieris rapae [8] and with Pieris rapae [9] was Active.
As for `COc1cc([C@@H]2c3cc4c(cc3[C@@H](NC(=O)c3cccc(Br)c3)[C@H]3COC(=O)[C@H]23)OCO4)cc(OC)c1OC`, the mortality in the experiment with Pieris rapae [1] was 46.15%; with Pieris rapae [3], 85.42%; in the experiment with Pieris rapae [5] it was 69.23%. For the same molecule, the outcome in the experiment with Pieris rapae [2], in the experiment on Pieris rapae [4], in the experiment with Pieris rapae [6], in the experiment with Pieris rapae [7], in the experiment on Pieris rapae [8] and in the experiment with Pieris rapae [9] was Active.
Regarding `COc1cc([C@@H]2c3cc4c(cc3[C@@H](NC(=O)c3ccccc3F)[C@H]3COC(=O)[C@H]23)OCO4)cc(OC)c1OC`, the mortality with Pieris rapae [1] is reported as 22.68%; with Pieris rapae [3], 68.42%; with Pieris rapae [5], 46.41%. Further, the result in the experiment with Pieris rapae [2], in the experiment with Pieris rapae [4], in the experiment on Pieris rapae [6], with Pieris rapae [7], in the experiment with Pieris rapae [8] and in the experiment on Pieris rapae [9] was Active.
Take `COc1cc([C@@H]2c3cc4c(cc3[C@@H](NC(=O)c3ccc(Br)cc3)[C@H]3COC(=O)[C@H]23)OCO4)cc(OC)c1OC`: the mortality with Pieris rapae [1] is 14.81%; in the experiment on Pieris rapae [3], 85.97%; in the experiment on Pieris rapae [5] it was 51.85%. Also, the result with Pieris rapae [2], in the experiment with Pieris rapae [4], with Pieris rapae [6], with Pieris rapae [7], with Pieris rapae [8] and with Pieris rapae [9] was Active.
On to `COc1cc([C@@H]2c3cc4c(cc3[C@@H](NC(=O)c3cccc(Cl)c3)[C@H]3COC(=O)[C@H]23)OCO4)cc(OC)c1OC`, for which the values for the mortality in the experiment with Pieris rapae [1], with Pieris rapae [3] and in the experiment on Pieris rapae [5] were 16.56%, 94.73% and 54.25%, respectively. Further, the outcome with Pieris rapae [2], in the experiment with Pieris rapae [4], in the experiment with Pieris rapae [6], in the experiment on Pieris rapae [7], in the experiment with Pieris rapae [8] and in the experiment with Pieris rapae [9] was Active.
On to `COc1cc([C@@H]2c3cc4c(cc3[C@@H](NC(=O)c3ccc(I)cc3)[C@H]3COC(=O)[C@H]23)OCO4)cc(OC)c1OC`, for which the mortality in the experiment on Pieris rapae [1] is on record as 20.73%; in the experiment on Pieris rapae [3], 73.87%; in the experiment on Pieris rapae [5] it was 48.28%. The result in the experiment on Pieris rapae [2], in the experiment with Pieris rapae [4], in the experiment with Pieris rapae [6], with Pieris rapae [7], in the experiment with Pieris rapae [8] and with Pieris rapae [9] was Active.
Take `COc1cc([C@@H]2c3cc4c(cc3[C@@H](NC(=O)c3ccc(F)cc3)[C@H]3COC(=O)[C@H]23)OCO4)cc(OC)c1OC`: the mortality was determined as 11.11% with Pieris rapae [1], 66.76% in the experiment on Pieris rapae [3] and 44.74% in the experiment with Pieris rapae [5]. The outcome in the experiment with Pieris rapae [2], in the experiment with Pieris rapae [4], with Pieris rapae [6], in the experiment on Pieris rapae [7], in the experiment with Pieris rapae [8] and in the experiment on Pieris rapae [9] was Active.
For `COc1cc([C@@H]2c3cc4c(cc3[C@@H](NC(=O)c3ccccc3Br)[C@H]3COC(=O)[C@H]23)OCO4)cc(OC)c1OC`, the mortality in the experiment on Pieris rapae [1] is 4.35%; in the experiment on Pieris rapae [3] it was 74.74%; with Pieris rapae [5], 44.78%. The result in the experiment on Pieris rapae [2], in the experiment with Pieris rapae [4], in the experiment with Pieris rapae [6], with Pieris rapae [7], in the experiment with Pieris rapae [8] and with Pieris rapae [9] was Active.
Turning to `COc1cc([C@@H]2c3cc4c(cc3[C@@H](NC(=O)c3ccccc3Cl)[C@H]3COC(=O)[C@H]23)OCO4)cc(OC)c1OC`, the mortality with Pieris rapae [1] worked out at 4.54%; in the experiment with Pieris rapae [3], 65.56%; with Pieris rapae [5], 36.36%. Further, the outcome with Pieris rapae [2], with Pieris rapae [4], in the experiment on Pieris rapae [6], in the experiment with Pieris rapae [7], with Pieris rapae [8] and with Pieris rapae [9] was Active.
Turning to `COc1cc([C@@H]2c3cc4c(cc3[C@@H](NC(=O)c3ccccc3I)[C@H]3COC(=O)[C@H]23)OCO4)cc(OC)c1OC`, the mortality in the experiment with Pieris rapae [1] is given as 12.62%; with Pieris rapae [3] it was 69.69%; in the experiment on Pieris rapae [5], 48.36%. Also, the outcome with Pieris rapae [2], with Pieris rapae [4], in the experiment with Pieris rapae [6], in the experiment on Pieris rapae [7], in the experiment with Pieris rapae [8] and in the experiment on Pieris rapae [9] was Active.
Turning to `COc1cc([C@@H]2c3cc4c(cc3[C@@H](NC(=O)c3cccc(F)c3)[C@H]3COC(=O)[C@H]23)OCO4)cc(OC)c1OC`, the mortality was 18.57% with Pieris rapae [1], 86.7% with Pieris rapae [3] and 49.46% with Pieris rapae [5]. Further, the outcome in the experiment on Pieris rapae [2], in the experiment on Pieris rapae [4], in the experiment with Pieris rapae [6], in the experiment with Pieris rapae [7], in the experiment with Pieris rapae [8] and with Pieris rapae [9] was Active.
On to `COc1cc([C@@H]2c3cc4c(cc3[C@H](O)[C@H]3COC(=O)[C@H]23)OCO4)cc(OC)c1OC` [PODOFILOX], for which the mortality was found to be 34.02% with Pieris rapae [1], 74.74% in the experiment with Pieris rapae [3] and 53.36% in the experiment with Pieris rapae [5]. For the same molecule, the outcome in the experiment on Pieris rapae [2], in the experiment on Pieris rapae [4], in the experiment on Pieris rapae [6], in the experiment with Pieris rapae [7], in the experiment on Pieris rapae [8] and in the experiment with Pieris rapae [9] was Active.

In general, mortality refers to the percentage killed.
